Experimental findings from ChEMBL document CHEMBL4052683, “The discovery of benzoxazine sulfonamide inhibitors of NaV1.7: Tools that bridge efficacy and target engagement” (Bioorg Med Chem Lett, 2017) are described below.

Each structure is given as a SMILES string.

Data set [1] addresses Sodium channel protein type 9 subunit alpha (Rattus norvegicus, UniProt O08562). Put plainly: Inhibition of rat NaV1.7 by cell based whole cell voltage clamp method. In a few lines:
(§1)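 PatchXpress electrophysiology was run with a protocol giving about 20% channel inactivation. At least four concentrations at half-log spacing were applied one at a time, with washout, current recovery and holding voltage reset between each. Data were pooled from at least 10 cells, with 2–3 points per concentration, and fitted with a 4-parameter Hill curve to give one IC50.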

The target in data set [2] is Sodium channel protein type 5 subunit alpha (Homo sapiens, UniProt Q14524). As to the kind of experiment: Inhibition of human NaV1.5 expressed in […] cells at holding potential of -125 mV with test potentials to -10 mV by whole cell voltage clamp method. It counts as cell-based.
The species named for another data set is Homo sapiens. Put plainly: Selectivity index, ratio of IC50 for human NaV1.5 expressed in […] cells to IC50 for human NaV1.7 expressed in HEK293 cells. It counts as cell-based.
Another data set concerns Rattus norvegicus. As to the kind of experiment: Unbound clearance in rat at 0.5 mg/kg, iv by LC-MS/MS method. The following applies: in vivo. The format is ADME, organism-based. The method in brief: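 Male rats given 0.5 mg/kg intravenously as a solution in DMSO. Unbound clearance was calculated as rat clearance divided by unbound fraction, with unbound fraction determined by equilibrium dialysis.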

Data set [3] in a line: Clearance in rat at 0.5 mg/kg, iv by LC-MS/MS method. It counts as ADME, organism-based. The following applies: in vivo. In a few lines:
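Male rats got 0.5 mg/kg IV as a DMSO solution. Unbound clearance was taken as rat clearance divided by the unbound fraction from equilibrium dialysis.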

The nature of data set [4]: Apparent permeability in MDCK vector control cells at 5 uM. The following applies: dog.
Data set [5] is described as follows: Clearance in pooled rat liver microsomes at 1 uM in presence of NADPH by LC-MS/MS method. As to conditions: read-out: CLH. It counts as ADME, microsome.
Data set [6] can be described thus: Clearance in pooled human liver microsomes at 1 uM in presence of NADPH by LC-MS/MS method. The format is ADME, microsome. As to conditions: read-out: CLH.
Data set [7] in a line: Dissociation constant, pKa of the compound. It counts as physicochemical.
In data set [8] the target is T1, Sodium channel protein type 9 subunit alpha (Homo sapiens, UniProt Q15858). Put plainly: Inhibition of human NaV1.7 expressed in HEK293 cells at holding potential of -125 mV with test potentials to -10 mV by whole cell voltage clamp method. The format is cell-based.
The nature of data set [9]: Inhibition of cynomolgus monkey NaV1.7 by whole cell voltage clamp method. The following applies: Macaca fascicularis. In a few lines:
as §1

For data set [10], the target named is Sodium channel protein type 9 subunit alpha (Mus musculus, UniProt Q62205). Put plainly: Inhibition of mouse NaV1.7 by whole cell voltage clamp method. In a few lines:
as §1

The target of data set [11] is T1, Sodium channel protein type 9 subunit alpha. As to the kind of experiment: Displacement of (P)-1-(30-chloro-2-fluoro-5,50-dimethoxy-[1,10biphenyl]-4-yl)-N-(isoxazol-3-yl)-2-oxo-1,2-dihydroquinoline-6-sulfonamide[50-methoxy-C3H3] from human NaV1.7 expressed in HEK293 cell membranes incubated for 1 hr by beta counting method. In a few lines:
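Human NaV1.7 radioligand displacement using the tritiated 5'-methoxy-labelled dihydroquinoline sulfonamide ligand, which binds the VSDIV pocket.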

T1 sequence (Q15858 whole entry): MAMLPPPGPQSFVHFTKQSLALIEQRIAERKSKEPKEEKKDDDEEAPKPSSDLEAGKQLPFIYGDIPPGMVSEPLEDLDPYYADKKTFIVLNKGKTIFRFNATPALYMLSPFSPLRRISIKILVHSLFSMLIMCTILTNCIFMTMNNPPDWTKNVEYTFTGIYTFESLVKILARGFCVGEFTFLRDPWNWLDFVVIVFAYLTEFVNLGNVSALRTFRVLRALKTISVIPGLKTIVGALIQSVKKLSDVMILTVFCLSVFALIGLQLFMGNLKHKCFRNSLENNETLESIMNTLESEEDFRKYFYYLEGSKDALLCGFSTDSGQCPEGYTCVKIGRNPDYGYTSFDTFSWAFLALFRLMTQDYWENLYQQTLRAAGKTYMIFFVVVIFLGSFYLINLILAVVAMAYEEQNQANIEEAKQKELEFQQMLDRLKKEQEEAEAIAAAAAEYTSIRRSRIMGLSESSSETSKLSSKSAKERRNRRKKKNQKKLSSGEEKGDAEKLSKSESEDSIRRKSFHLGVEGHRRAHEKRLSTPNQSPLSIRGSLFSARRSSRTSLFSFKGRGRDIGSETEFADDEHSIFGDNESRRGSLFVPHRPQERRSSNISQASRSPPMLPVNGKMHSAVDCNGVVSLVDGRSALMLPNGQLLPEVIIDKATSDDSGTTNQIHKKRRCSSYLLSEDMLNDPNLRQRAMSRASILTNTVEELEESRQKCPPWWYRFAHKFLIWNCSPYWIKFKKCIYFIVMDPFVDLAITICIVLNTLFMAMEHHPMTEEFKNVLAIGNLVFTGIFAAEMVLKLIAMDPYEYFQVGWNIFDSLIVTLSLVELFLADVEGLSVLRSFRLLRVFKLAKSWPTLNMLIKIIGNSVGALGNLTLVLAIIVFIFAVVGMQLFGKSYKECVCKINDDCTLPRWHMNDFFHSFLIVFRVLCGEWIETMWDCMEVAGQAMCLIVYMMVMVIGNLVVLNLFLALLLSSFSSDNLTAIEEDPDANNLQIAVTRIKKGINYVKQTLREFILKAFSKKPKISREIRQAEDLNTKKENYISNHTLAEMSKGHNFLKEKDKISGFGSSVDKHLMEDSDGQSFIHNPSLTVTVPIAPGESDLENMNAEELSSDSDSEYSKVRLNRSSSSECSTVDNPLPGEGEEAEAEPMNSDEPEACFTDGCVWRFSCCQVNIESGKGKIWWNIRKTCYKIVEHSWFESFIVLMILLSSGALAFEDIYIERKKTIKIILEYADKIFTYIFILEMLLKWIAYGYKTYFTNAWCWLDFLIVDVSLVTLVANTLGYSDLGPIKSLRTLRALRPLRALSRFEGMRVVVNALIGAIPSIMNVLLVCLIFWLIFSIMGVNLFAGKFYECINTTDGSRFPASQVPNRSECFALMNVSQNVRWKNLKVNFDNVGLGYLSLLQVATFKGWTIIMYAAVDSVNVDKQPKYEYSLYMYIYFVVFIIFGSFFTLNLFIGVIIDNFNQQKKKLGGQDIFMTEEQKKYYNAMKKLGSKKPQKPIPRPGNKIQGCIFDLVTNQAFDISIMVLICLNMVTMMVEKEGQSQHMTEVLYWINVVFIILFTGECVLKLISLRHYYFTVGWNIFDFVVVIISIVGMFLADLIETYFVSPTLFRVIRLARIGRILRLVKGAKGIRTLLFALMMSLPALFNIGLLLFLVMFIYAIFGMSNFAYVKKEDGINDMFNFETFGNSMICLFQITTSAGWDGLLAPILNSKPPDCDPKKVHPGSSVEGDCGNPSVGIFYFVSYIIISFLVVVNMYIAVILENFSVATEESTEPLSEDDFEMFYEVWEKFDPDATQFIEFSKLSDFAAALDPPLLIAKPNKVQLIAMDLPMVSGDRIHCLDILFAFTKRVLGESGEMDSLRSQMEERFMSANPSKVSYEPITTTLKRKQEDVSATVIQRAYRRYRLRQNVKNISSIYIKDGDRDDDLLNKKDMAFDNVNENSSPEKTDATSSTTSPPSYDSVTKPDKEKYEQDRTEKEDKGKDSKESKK
Chain of Sodium channel protein type 9 subunit alpha (Mus musculus, UniProt Q62205) (Q62205 whole entry): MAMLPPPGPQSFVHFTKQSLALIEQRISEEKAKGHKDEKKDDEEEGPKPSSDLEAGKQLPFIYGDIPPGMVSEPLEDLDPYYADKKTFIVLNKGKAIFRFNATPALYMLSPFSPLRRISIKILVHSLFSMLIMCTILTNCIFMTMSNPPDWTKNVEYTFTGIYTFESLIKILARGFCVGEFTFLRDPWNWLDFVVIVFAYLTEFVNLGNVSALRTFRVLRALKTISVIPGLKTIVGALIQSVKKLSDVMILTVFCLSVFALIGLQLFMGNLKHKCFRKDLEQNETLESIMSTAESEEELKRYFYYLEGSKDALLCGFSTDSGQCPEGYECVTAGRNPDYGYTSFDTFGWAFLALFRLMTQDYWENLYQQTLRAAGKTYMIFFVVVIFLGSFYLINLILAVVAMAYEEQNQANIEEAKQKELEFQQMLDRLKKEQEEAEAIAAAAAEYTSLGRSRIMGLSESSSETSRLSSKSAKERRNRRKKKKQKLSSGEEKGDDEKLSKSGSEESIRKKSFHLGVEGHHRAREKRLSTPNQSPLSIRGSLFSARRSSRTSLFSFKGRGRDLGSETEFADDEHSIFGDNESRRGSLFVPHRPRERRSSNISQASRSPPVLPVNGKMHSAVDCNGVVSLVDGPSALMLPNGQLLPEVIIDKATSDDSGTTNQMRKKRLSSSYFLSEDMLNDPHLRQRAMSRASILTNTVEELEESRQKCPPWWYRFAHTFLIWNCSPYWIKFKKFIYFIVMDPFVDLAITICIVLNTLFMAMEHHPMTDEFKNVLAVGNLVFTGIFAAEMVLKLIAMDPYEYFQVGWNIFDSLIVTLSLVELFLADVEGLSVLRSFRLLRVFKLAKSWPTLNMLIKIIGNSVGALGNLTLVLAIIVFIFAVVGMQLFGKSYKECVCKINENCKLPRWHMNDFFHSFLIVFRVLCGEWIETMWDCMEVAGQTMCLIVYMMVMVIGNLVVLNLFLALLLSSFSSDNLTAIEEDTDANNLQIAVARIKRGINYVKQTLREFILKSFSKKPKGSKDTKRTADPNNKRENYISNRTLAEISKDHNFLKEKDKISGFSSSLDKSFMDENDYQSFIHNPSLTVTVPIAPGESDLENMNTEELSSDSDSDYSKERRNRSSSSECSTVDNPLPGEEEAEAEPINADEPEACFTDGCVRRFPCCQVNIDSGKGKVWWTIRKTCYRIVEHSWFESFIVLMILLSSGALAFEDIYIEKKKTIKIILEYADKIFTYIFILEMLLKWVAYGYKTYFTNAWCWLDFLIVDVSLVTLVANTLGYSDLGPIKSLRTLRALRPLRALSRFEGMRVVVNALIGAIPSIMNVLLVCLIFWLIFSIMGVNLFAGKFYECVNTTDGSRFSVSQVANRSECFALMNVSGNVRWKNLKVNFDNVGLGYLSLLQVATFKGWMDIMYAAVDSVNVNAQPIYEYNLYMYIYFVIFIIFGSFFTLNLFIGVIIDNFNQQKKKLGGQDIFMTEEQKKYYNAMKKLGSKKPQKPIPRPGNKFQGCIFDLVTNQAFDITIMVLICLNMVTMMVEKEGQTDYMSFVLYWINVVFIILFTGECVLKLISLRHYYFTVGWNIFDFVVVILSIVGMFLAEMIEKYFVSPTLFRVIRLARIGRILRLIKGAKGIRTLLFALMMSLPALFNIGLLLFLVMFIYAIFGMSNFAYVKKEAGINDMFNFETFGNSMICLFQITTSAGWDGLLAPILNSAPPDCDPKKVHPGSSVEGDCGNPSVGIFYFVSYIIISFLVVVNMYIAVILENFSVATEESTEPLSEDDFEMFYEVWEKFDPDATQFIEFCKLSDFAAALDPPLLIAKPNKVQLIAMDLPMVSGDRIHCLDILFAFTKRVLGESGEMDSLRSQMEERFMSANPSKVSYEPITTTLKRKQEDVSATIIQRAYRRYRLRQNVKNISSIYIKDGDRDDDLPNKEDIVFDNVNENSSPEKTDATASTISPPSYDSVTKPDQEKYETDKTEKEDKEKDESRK

`O=S(=O)(Nc1ccncn1)c1ccc2c(c1)OCCN2c1ccc(C(F)(F)F)cc1C1=CCNCC1`: the values for the IC50 in data set [1] and in data set [2] were greater than 30000 nM and 1500 nM, respectively. For the same molecule, the Ratio IC50 in the data set listed under Homo sapiens turned out to be 11. Also, the CL free in the data set with Rattus norvegicus amounted to 233 mL/min/kg. The molecule also gave a clearance in data set [3] of 43.3 mL/min/kg. The Papp at 5 µM in data set [4] was 1 ×10⁻⁶ cm/s.
For the molecule `N#Cc1cc(C(F)(F)F)ccc1N1CCOc2cc(S(=O)(=O)Nc3nccs3)ccc21`, the IC50 in data set [1] came out at 1100 nM; in data set [2] it was 1500 nM. Further, in the data set listed under Homo sapiens, the Ratio IC50 was found to be 8. The CL free with Rattus norvegicus was found to be 517 mL/min/kg. Besides, the clearance in data set [3] is 5.5 mL/min/kg. Also, the microsomal CLint at 1 µM in data set [5] and in [6] was less than 14 µL/min/mg throughout. Moreover, in data set [7], the pKa came out at 7. In addition, in data set [4], the Papp at 5 µM was determined as 22 ×10⁻⁶ cm/s.
`O=S(=O)(Nc1ccncn1)c1ccc2c(-c3ccc(C(F)(F)F)cc3C3=CCNCC3)cccc2c1`: the IC50 in data set [8] was 90 nM; in data set [1], greater than 30000 nM; in data set [2], greater than 30000 nM; in [9], 100 nM; in data set [10], 4300 nM. Moreover, the Ratio IC50 in the data set filed under Homo sapiens was greater than 330. For the same molecule, the CL free in the data set on Rattus norvegicus was 667 mL/min/kg. Further, the clearance in data set [3] was 28.3 mL/min/kg. Moreover, in data set [4], the Papp at 5 µM is 1.3 ×10⁻⁶ cm/s.
In the case of `COc1cc(C#N)ccc1N1CCOc2cc(S(=O)(=O)Nc3nccs3)ccc21`, the 50% inhibitory concentration (IC50) in [8] came out at 250 nM; in [1] it was 850 nM; in data set [2] it was 14000 nM. In addition, in the data set filed under Homo sapiens, the Ratio IC50 is 56. In addition, in the data set on Rattus norvegicus, the CL free was determined as 883 mL/min/kg. Also, in data set [3], the clearance is 14 mL/min/kg. Also, the microsomal CLint at 1 µM in data set [5] came to 22 µL/min/mg; in [6], 36 µL/min/mg. The Papp at 5 µM in data set [4] turned out to be 20 ×10⁻⁶ cm/s.
Turning to `N#Cc1cc(C(F)(F)F)ccc1N1CCOc2cc(S(=O)(=O)Nc3ccncn3)ccc21`, the IC50 in data set [1] worked out at 3000 nM; in data set [2] it was 4600 nM. Further, the Ratio IC50 in the data set listed under Homo sapiens was determined as 10. The molecule also displayed a CL free in the data set on Rattus norvegicus of 120 mL/min/kg. For the same molecule, in data set [3], the clearance was 2.83 mL/min/kg. Further, the microsomal CLint at 1 µM in data set [5] and in data set [6] was less than 14 µL/min/mg throughout. Also, the pKa in data set [7] amounted to 5.8. In addition, the Papp at 5 µM in [4] came out at 9.7 ×10⁻⁶ cm/s.
For the molecule `COc1ccccc1N1CCOc2cc(S(=O)(=O)Nc3nccs3)ccc21`, the IC50 was 1600 nM in data set [1] and greater than 30000 nM in data set [2]. Further, in the data set listed under Homo sapiens, the Ratio IC50 was greater than 79. Moreover, the microsomal CLint at 1 µM worked out at 297 µL/min/mg in data set [5] and 68 µL/min/mg in [6]. Besides, the Papp at 5 µM in data set [4] turned out to be 28 ×10⁻⁶ cm/s.
`COc1cc(C(F)(F)F)ccc1N1CCOc2cc(S(=O)(=O)Nc3nccs3)ccc21` showed an IC50 in data set [1] of 390 nM. The CL free in the data set on Rattus norvegicus stood at 667 mL/min/kg. Besides, the results for the microsomal CLint at 1 µM in data set [5] and in data set [6] were 53 µL/min/mg and 30 µL/min/mg, respectively.
With `N#Cc1cc(C(F)(F)F)ccc1N1CCOc2cc(S(=O)(=O)Nc3ccno3)ccc21`, the microsomal CLint at 1 µM was less than 14 µL/min/mg in data set [5] and 32 µL/min/mg in data set [6]. Moreover, the Papp at 5 µM in data set [4] was less than 1 ×10⁻⁶ cm/s.
Consider `N#Cc1cc(C(F)(F)F)ccc1N1CCOc2cc(S(=O)(=O)Nc3nccs3)cc(F)c21`, for which the IC50 in data set [1] turned out to be 560 nM; in data set [2], 650 nM. Besides, the microsomal CLint at 1 µM in data set [5] and in [6] was less than 14 µL/min/mg each time. In [4], the Papp at 5 µM was found to be 26 ×10⁻⁶ cm/s.
Turning to `N#Cc1cc(C(F)(F)F)ccc1N1CCOc2cc(S(=O)(=O)Nc3ncco3)ccc21`, the microsomal CLint at 1 µM is less than 14 µL/min/mg in [5] and 15 µL/min/mg in data set [6]. In data set [4], the apparent permeability coefficient (Papp) at 5 µM is 6.4 ×10⁻⁶ cm/s.
`Cn1nccc1-c1ccccc1Oc1ccc(S(=O)(=O)Nc2nccs2)cc1C#N`: the IC50 was found to be 4200 nM in data set [1], 20 nM in data set [9] and 130 nM in data set [10].
Take `N#Cc1cc(C(F)(F)F)ccc1N1CCOc2cc(S(=O)(=O)Nc3ncns3)ccc21`: the IC50 worked out at 90 nM in data set [8] and 21 nM in [11]. This molecule gave a CL free with Rattus norvegicus of 1180 mL/min/kg. The clearance in data set [3] was 10.7 mL/min/kg. For the same molecule, the microsomal CLint at 1 µM in data set [5] was 34 µL/min/mg; in data set [6] it was less than 14 µL/min/mg. Moreover, the pKa in data set [7] came to 3.8. Besides, the apparent permeability (Papp) at 5 µM in data set [4] came out at 1.6 ×10⁻⁶ cm/s.
For the molecule `N#Cc1cc(C(F)(F)F)ccc1N1CCOc2cc(S(=O)(=O)Nc3nccs3)c(Cl)cc21`, the IC50 was determined as 390 nM in [8]; 50 nM in data set [1]; 610 nM in [2]; 300 nM in data set [9]; 100 nM in [10]; 20 nM in data set [11]. Moreover, the microsomal CLint at 1 µM in data set [5] was found to be 21 µL/min/mg; in data set [6], 22 µL/min/mg. In addition, the Papp at 5 µM in [4] was 27 ×10⁻⁶ cm/s.
As to `COc1cc(F)ccc1N1CCOc2cc(S(=O)(=O)Nc3nccs3)ccc21`, the IC50 in [8] was 280 nM; in data set [1], 880 nM; in [2] it was greater than 30000 nM. Besides, the Ratio IC50 in the data set listed under Homo sapiens is greater than 100. Also, the microsomal CLint at 1 µM was greater than 399 µL/min/mg in [5] and 110 µL/min/mg in [6]. The Papp at 5 µM in data set [4] worked out at 36 ×10⁻⁶ cm/s.
For `N#Cc1cc(C(F)(F)F)ccc1N1CCOc2cc(S(=O)(=O)Nc3cscn3)ccc21`, the figures for the microsomal CLint at 1 µM in [5] and in data set [6] were less than 14 µL/min/mg and 55 µL/min/mg, respectively. Moreover, the Papp at 5 µM in data set [4] is 39 ×10⁻⁶ cm/s.
Take `N#Cc1cc(C(F)(F)F)ccc1N1CCOc2c1ccc(S(=O)(=O)Nc1nccs1)c2F`: the IC50 in data set [1] is 1700 nM; in [2], 2100 nM. Moreover, the microsomal CLint at 1 µM in data set [5] and in data set [6] was less than 14 µL/min/mg throughout. For the same molecule, in data set [4], the Papp at 5 µM came out at 38 ×10⁻⁶ cm/s.
